According to PubChem BioAssay AID489030 (Sanford-Burnham Center for Chemical Genomics, 2010):
Where “and” joins values, the source holds several entries; their conditions need not be identical. Equal values may be shown once. Out of some 330,000 compounds screened, about 2,400 (0.73%) were called active. For the sample, actives were picked, then their nearest neighbours and some compounds at random. Values without a mark were called inactive. The calls were made as follows: active = inhibition of at least 40% at 20 µM; inactive = the rest.

What follows are molecules tested against Apoptotic protease-activating factor 1 (Homo sapiens) (UniProt O14727) (assay: blockers of Apaf-1-driven caspase-3 activation – biochemical, DEVD-Rh110 fluorescence, uHTS, primary screen (AID 489030;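 also: plate controls were DMSO wells for no effect and DEVD-CHO caspase inhibitor wells for full effect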)). Conditions: reconstituted apoptosome caspase-3 activity, at 20 µM, active compounds read high.
Method in brief: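 System: Apoptosome proteins | Medium: Hepes pH 7.5 with detergent and BSA | Also added: Cytochrome c trigger plus (Z-DEVD)2-Rh110 caspase-3 substrate | Incubation: 30 min compound preincubation, 50 min activation, room temperature | Detection: Rhodamine 110 fluorescence at Ex 480/Em 540 nm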

Apoptotic protease-activating factor 1 (Homo sapiens), sequence (O14727 whole entry, looked up): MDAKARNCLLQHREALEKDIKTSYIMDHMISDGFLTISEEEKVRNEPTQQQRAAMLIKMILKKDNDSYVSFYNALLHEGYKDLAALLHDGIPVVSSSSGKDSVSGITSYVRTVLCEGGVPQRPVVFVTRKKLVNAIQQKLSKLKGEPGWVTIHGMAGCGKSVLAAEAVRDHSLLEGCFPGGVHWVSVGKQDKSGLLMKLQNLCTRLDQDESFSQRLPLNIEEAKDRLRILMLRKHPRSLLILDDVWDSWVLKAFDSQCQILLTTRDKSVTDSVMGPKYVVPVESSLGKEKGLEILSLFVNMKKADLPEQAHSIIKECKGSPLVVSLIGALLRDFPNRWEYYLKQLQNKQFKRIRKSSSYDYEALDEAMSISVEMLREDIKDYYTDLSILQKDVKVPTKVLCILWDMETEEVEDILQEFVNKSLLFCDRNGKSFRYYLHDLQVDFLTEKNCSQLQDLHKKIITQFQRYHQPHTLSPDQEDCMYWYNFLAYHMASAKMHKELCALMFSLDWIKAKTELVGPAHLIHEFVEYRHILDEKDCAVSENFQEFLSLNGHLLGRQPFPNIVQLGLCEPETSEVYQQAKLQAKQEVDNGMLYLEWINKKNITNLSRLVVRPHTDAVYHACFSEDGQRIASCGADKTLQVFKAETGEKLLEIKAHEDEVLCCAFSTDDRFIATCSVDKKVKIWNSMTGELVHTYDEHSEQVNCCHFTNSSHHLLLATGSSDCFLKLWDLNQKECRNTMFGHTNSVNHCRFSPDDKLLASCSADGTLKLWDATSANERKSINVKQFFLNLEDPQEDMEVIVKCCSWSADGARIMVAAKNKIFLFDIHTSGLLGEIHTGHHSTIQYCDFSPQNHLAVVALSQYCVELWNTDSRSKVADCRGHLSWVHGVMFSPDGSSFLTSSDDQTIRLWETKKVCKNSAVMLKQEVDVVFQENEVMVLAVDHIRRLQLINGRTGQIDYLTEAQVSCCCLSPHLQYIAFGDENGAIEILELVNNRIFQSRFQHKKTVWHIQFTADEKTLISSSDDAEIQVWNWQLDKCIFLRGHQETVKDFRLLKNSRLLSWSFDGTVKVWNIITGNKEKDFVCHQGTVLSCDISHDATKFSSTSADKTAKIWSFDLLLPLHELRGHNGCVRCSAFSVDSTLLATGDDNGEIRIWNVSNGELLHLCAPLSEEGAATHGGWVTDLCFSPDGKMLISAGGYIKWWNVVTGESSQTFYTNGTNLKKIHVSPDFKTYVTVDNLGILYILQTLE

Compound	inhibition
COCCNC(=O)c1ccc(Cn2c(SCC(=O)NCC3CCCO3)nc3ccc(Br)cc3c2=O)cc1 (stereo not given)	-13.8%
Cc1ccc(C(C)C)cc1OCC(=O)Nc1ccccc1N1CCCC1	16.1%
CCCCCCCCCCOC(=O)Cn1c(COc2cccc(OC)c2)[n+](C)c2ccccc21	65.3% (active)
CCN1C(=NCc2ccc(OC)cc2)N[C@@H](CCc2ccccc2)[C@H](C(=O)NCc2ccc(OC)cc2)[C@H]1C	40.4% (active)
CC1COc2ccccc2N1S(=O)(=O)c1ccccc1 (stereo not given)	11.7%
CCCN=C1N(C)C[C@@H]2[C@@H]3C(=O)N(Cc4ccccc4)C(=O)[C@@H]3[C@](C)(C(=O)OC)N12	11.4%
COC(=O)c1noc(C)c1-c1ccnn1C(=O)c1ccc(Cl)cc1	10.5%
O=C(COC(=O)C1(c2ccc(F)cc2)CCCC1)N1CCNC1=O	-3.12%
CC(C)=CC(=O)Nc1nnc(-c2ccc(F)cc2)s1	0.969%
O=[N+]([O-])c1ccc(N(CCO)Cc2ccccc2)c([N+](=O)[O-])c1	5.52%
C=CCn1c(P(C)(=O)O)nc2ccccc21	5.81% and -0.524%
O=C(CS(=O)(=O)c1cn(Cc2cccc(F)c2)c2ccccc12)N1CCCCC1	18.4%
OCCN1CCOCCOCCN(CCO)CCN(CCO)CC1	-5.95%
Cc1ccc(S(=O)(=O)N2CCN(C(=O)N3CCOCC3)CC2)c(C)c1	-7.82%
COC1=C(N2CCOCC2)C(=O)c2ccccc2C1=O	65.8% (active)
CCN(CC)S(=O)(=O)c1cc([N+](=O)[O-])ccc1NNC(=O)Nc1ccccc1	7.25%
Cc1cc2oc(=O)cc(CN3CCN(Cc4ccccc4)CC3)c2cc1C	17.9%
CCOC(=O)CN1CCC(c2ccccc2)CC1	-14.9%
COc1cccc(-c2sc3ccc(OC)cc3c2-c2ccc(OCCN3CCCCC3)cc2)c1	61.8% (active)
CCN(CC)CCCSc1nc2ccccc2s1	-0.516%
CN(C)CCCN(C(=O)c1ccc(S(=O)(=O)N2CCCCCC2)cc1)c1nc2ccc(Br)cc2s1	60.4% (active)
O=C1c2ccccc2-c2ncnc3c(N4CCOCC4)cc(N4CCOCC4)c1c23	11.8%
Cc1cc(C)n(-c2nc(SCC(=O)N3CCCC3)c3c4c(sc3n2)CCCC4)n1	43.6% (active)
CC(=O)N=c1ncn(CC(COC(C)=O)OC(C)=O)c2nc[nH]c12 (stereo not given)	74.2% (active)

Compound	inhibition
CC(C)c1nc(SCC(=O)Nc2cccc(C(=O)O)c2)c2c3c(sc2n1)CCCC3	7.92%
COC(=O)[C@@H]1C[C@@]2(O)[C@H](O)[C@H](O)[C@H](O)C[C@H]2N1Cc1ccc(C(C)(C)C)cc1	10.6%
Cc1nn2cc(-c3ccc(Cl)cc3)cnc2c1Br	-6.41%
COc1ccccc1-c1sc2ccccc2c1-c1ccc(Br)nc1	14.2%
COCCNC(=O)Nc1ccc2nc(-c3ccco3)c(-c3ccco3)nc2c1	64.8% (active)
CC(CN1CCOCC1)OC(=O)c1ccc(C(C)(C)C)cc1 (stereo not given)	15.5%
CSc1ccc(CCNC(=O)C2CCN(c3nnc(-n4cccc4)s3)CC2)cc1	0.72%
C=CCNC(=O)c1ccccc1SCc1c(C)noc1C	-5.84%
Cc1c(-c2nn(C)c(=O)c3ccccc23)oc2ccc(F)cc2c1=O	82% (active)
COc1cc(OC)cc(C(=O)OCC(=O)Nc2sccc2C(N)=O)c1	-0.564%
O=S(=O)(c1cccc(C(F)(F)F)c1)N1CCN(c2cnccn2)CC1	-23.4%
CC(C)N(C(=O)[C@H]1C[C@H](CC(=O)NC(C)(C)C)C(=O)N2CCc3c([nH]c4ccc(Cl)cc34)[C@]12C)C(C)C	29.3%
O=C(Nc1ccc(N2CCOCC2)cc1)c1ccc(-c2ccccc2[N+](=O)[O-])o1	2.89%
CCCCc1nnc(NC(=O)CSc2nc(N)cc(=O)[nH]2)s1	20.3%
COc1ccc(C(CNC(=O)c2ccc(S(=O)(=O)Nc3ccccc3F)cc2)N(C)C)cc1 (stereo not given)	56.5% (active)
O=S(=O)(c1ccc(Br)cc1)N1CCC(c2nc3ccccc3[nH]2)CC1	6.06%
COc1ccc2sc(N(CCCN(C)C)C(=O)c3ccc(S(=O)(=O)N(C)C4CCCCC4)cc3)nc2c1	24%
CCOc1ccc(CNC(=O)C2CCCN(c3nnc(C)c4c(C)n(-c5ccccc5)nc34)C2)cc1 (stereo not given)	23.8%
Oc1ccc(N=Cc2c(O)ccc3ccccc23)cc1	87.2% (active)
Cc1cccc(/C=N/NC(=O)CNc2cccc3ccccc23)n1	8.96%
COCCC(=O)Nc1ccc2c(c1)CN(C(=O)CCOC)CC2	-12.8%
CCN(C(=O)C1CCCN(c2nc(-c3ccc(OC)cc3)no2)C1)c1ccc(OC)cc1 (stereo not given)	12.2%
CC1CCN(C(=O)COC(=O)c2cc(S(=O)(=O)N3CCOCC3)ccc2Cl)CC1	3.82%
COc1ccc(CNC(=O)c2ccc(NS(=O)(=O)c3ccc4[nH]c(=O)[nH]c4c3)cc2)cc1OC	8.25%

Compound	inhibition
C#CCOCCOCCOCCNc1nc(N2CCN(C(=O)[C@H](C(C)C)n3cc(CCO)nn3)CC2)nc(N2CCN(C(=O)[C@H]([C@@H](C)CC)n3cc(CCCN=C(N)N)nn3)CC2)n1	0.78%
CCCN1CCn2c3c(c4cc(Br)ccc42)CCCC31 (stereo not given)	12.8%
CCOc1cc(NC(=S)NCCCN(C)C)c(OCC)cc1NC(=O)C1CC1	-14.8%
C#CCOCCOCCOCCNc1nc(N2CCN(C(=O)C([C@@H](C)O)n3cc([C@@H](N)CCCCN)nn3)CC2)nc(N2CCN(C(=O)[C@H](CCCCN)n3cc(CN)nn3)CC2)n1 (stereo not given in full)	42.2% (active)
CN(CC(=O)Nc1ccc(F)cc1)C(=O)c1ccc(-c2ccc(Cl)cc2)o1	22%
O=C(CN1CCN(C2CCCCC2)CC1)Nc1ccccc1N1CCCCC1	6.34%
CCCS(=O)(=O)C(=C1Nc2ccccc2N1)S(=O)(=O)CCC	8.61%
CCOc1cc(CNCCN(C)C)c(Cl)cc1OCC(=O)NCCc1ccccc1	13.1%
CCOc1ccc2[nH]c(=O)c(C(c3nnnn3CCOC)N3CCOCC3)cc2c1 (stereo not given)	-3.2%
CCOC(=O)C1CCN(C(=O)c2ccccc2N(C)S(=O)(=O)c2ccccc2)CC1	2.95%
COc1ccc(N(CCC(=O)NCCc2ccccc2)S(=O)(=O)c2ccc(C)cc2C)cc1	54.9% (active)
Cc1cccc(/C(N)=N/OC(=O)c2ccccc2Cl)c1	11.3%
COc1ccc(NS(=O)(=O)c2ccc3oc(SCC(N)=O)nc3c2)cc1	4.33%
COc1ccc(-n2nnnc2SCC(=O)c2ccc(OC)c(OC)c2)cc1	1%
c1ccc(C[C@H]2CNCCN2CCC23CC4CC(CC(C4)C2)C3)cc1	47.5% (active)
CN(C)S(=O)(=O)c1ccc2oc(SCC(=O)Nc3ccccc3F)nc2c1	61.1% (active)
O=C(Nc1cccc(Cl)c1Cl)c1ccccc1NC(=O)C1CC=CCC1C(=O)O (stereo not given)	-3.06%
CCOc1c2ccc(C(=O)NC3CCCc4ccccc43)cc2nn1CC (stereo not given)	5.11%
CCCC[C@@H]1CN=C(N)N1CCc1cccc(F)c1	4.48%
O=C1CCCCC1C(=O)c1ccccc1 (stereo not given)	-20%
Oc1cc(O)c2c(c1)OC(c1ccc(O)c(O)c1)C(O)C2 (stereo not given)	-2.63%
O=C1CN(C(=O)COC(=O)/C=C/c2ccc(F)cc2)c2ccccc2N1	5.3%
CCC(C)[C@@H](C(=O)N1CCNCC1)n1cc(CCCCN)nn1 (stereo not given in full)	-4.43%
O=C(O)COCC(=O)NCc1csc2ccc(Cl)cc12	-14.6%

Compound	inhibition
C#CCOCCOCCOCCNc1nc(N2CCN(C(=O)CCCCCCCCCCNC(=O)[C@H]([C@@H](C)CC)n3cc(CCCCN=C(N)N)nn3)CC2)nc(N2CCN(C(=O)CCCCCCCCCCNC(=O)[C@H](CO)n3cc(CCCSC)nn3)CC2)n1	59.2% (active)
COC(=O)c1ccccc1NC(=O)CN(Cc1ccccc1)S(C)(=O)=O	-17.6%
O=S(=O)(Nc1ccc(O)c2ccccc12)c1ccc(OC(F)(F)F)cc1	60.9% (active)
Cc1cc(C)c(NC(=O)C[N+](C)(C)CC(O)COc2cccc3ccccc23)c(C)c1 (stereo not given)	12.4%
Oc1ccc(N=Cc2sc3ccccc3c2Cl)cc1	64.8% (active)
O=C(Nc1cccnc1Cl)c1cc(-c2cccc(Cl)c2)on1	3.02%
O=C1NC(c2ccc(-c3ccccc3[N+](=O)[O-])o2)C(C(=O)c2ccc(Cl)cc2)C(O)(C(F)(F)F)N1 (stereo not given)	36.8%
Cc1c(C)n(Cc2ccc(Cl)cc2)c2ccc(C(=O)NCCCN3CCOCC3)cc12	25.9%
Cc1ccc(-c2nc(-c3cccnc3)sc2CC(=O)Nc2ccc(C)c(Cl)c2)cc1	19%
CCOc1[nH]n(-c2ccc(Cl)cc2)c(=O)c1C=Nc1ccc(O)cc1	66.9% (active)
CCCCC(=O)Nc1ccc(C(=O)Nc2cc(C(F)(F)F)ccc2Cl)cc1	37.6%
CCOC(=O)COn1c(=O)c(-c2ccc(OCC)cc2)[n+]([O-])c2ccccc21	9.6%
CC(C)(C)CN1C(=O)C(=O)NC[C@H]1Cc1cccc2ccccc12	-2.41%
CC(C)OC(=O)C(C#N)c1nc2ccccc2nc1N1CCN(Cc2ccccc2)CC1 (stereo not given)	10.2%
CCOc1ccccc1NC(=O)Cn1nnc(C(=O)NCc2cccs2)c1N	-4.26%
CCCCn1c(N)c(N(CC(C)C)C(=O)c2cccc(S(=O)(=O)N3CCN(C(C)=O)CC3)c2)c(=O)[nH]c1=O	6.93%
CCOc1ccc(Br)cc1S(=O)(=O)Nc1ccc(S(=O)(=O)Nc2cc(C)on2)cc1	9.47%
O=C(COc1ccccc1[N+](=O)[O-])N/N=C/c1ccc[nH]1	-17.6%
Cc1nn(C)c(C)c1CN(C(=O)CCc1nnc(Cc2c[nH]c3ccccc23)o1)C(C)C	-6.13%
COc1cccc(NC(=O)CSc2nccn(-c3ccc4c(c3)OCCO4)c2=O)c1	5.15%
Cc1ccc(C)c(Cn2cnc3c(oc4ccccc43)c2=O)c1	-9.64%
CCC(C)Sc1nc2c(c(=O)[nH]c(=O)n2C)n1CC(O)COc1cccc2ccccc12 (stereo not given)	22.5%
CC1CC(=S)Nc2ccccc2N1Cc1ccccc1 (stereo not given)	41.4% (active)
